Consider 42 compounds from ChEMBL document CHEMBL4480385, “Design, synthesis and molecular docking studies of novel N-arylsulfonyl-benzimidazoles with anti Trypanosoma cruzi activity” (Eur J Med Chem, 2019).

What is called IC50 is the concentration that gives 50% inhibition. One may read the pIC50 as −log10 of the IC50, conventionally taken in molar units.

Series [1] deals with Trypanosoma cruzi. The experiment in a line: Anti-trypanosomal activity against Trypanosoma cruzi IRHOD/CO/2008/SN3 epimastigotes after 72 hrs by Neubauer hemocytometric method. In kind it is functional, organism-based. The settings on record: IRHOD/CO/2008/SN3, 72 h.
Series [2] relates to Vero. The experiment in a line: Cytotoxicity against African green monkey Vero cells after 72 hrs by propidium iodide/fluorescein diacetate staining based flow cytometry. In kind it is cell-based. The settings on record: Chlorocebus sabaeus. (In flow cytometry, cells or beads pass a laser one at a time.)
Series [3] is described as follows: Selectivity index, ratio of IC50 for African green monkey Vero cells to IC50 for Trypanosoma cruzi IRHOD/CO/2008/SN3 epimastigotes. The following applies: read-out: Ratio IC50. In kind it is toxicity.
In series [4] the test system is Trypanosoma cruzi. Nature of the series: Potency index, ratio benznidazole IC50 to test compound IC50 for anti-trypanosomal activity against Trypanosoma cruzi IRHOD/CO/2008/SN3 epimastigotes. In kind it is functional. In short, it runs like this: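 Epimastigotes of the SN3 strain were grown in TLM with 10% inactivated FBS at 28 °C in air. Compounds or benznidazole, dissolved in PEG:EtOH (7:3), were added at final levels of 1, 10, 25 and 50 and left for 72 h. Parasites were counted by haemocytometer. IC50 for 50% growth inhibition was fitted by PROBIT, and values are the mean of three experiments.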

Series [5] in a line: Inhibition of Trypanosoma cruzi apoenzyme form of PFK.
A short description of series [6]: Inhibition of Trypanosoma cruzi holoenzyme form of PFK.
The test system of series [7] is Trypanosoma cruzi. Nature of the series: Anti-trypanosomal activity against Trypanosoma cruzi IRHOD/CO/2008/SN3 amastigotes infected in African green monkey Vero cells after 72 hrs by Giemsa-staining based microscopic analysis. In kind it is functional, organism-based. The settings on record: IRHOD/CO/2008/SN3, Vero.
The nature of series [8]: Selectivity index, ratio of IC50 for African green monkey Vero cells to IC50 for Trypanosoma cruzi IRHOD/CO/2008/SN3 amastigotes infected in African green monkey Vero cells. In kind it is toxicity. The settings on record: read-out: Ratio IC50.
Series [9] concerns Trypanosoma cruzi. Nature of the series: Inhibition of PFK in Trypanosoma cruzi IRHOD/CO/2008/SN3 epimastigotes assessed as change in succinate excretion at IC25 after 96 hrs by 1H NMR analysis relative to control. Details: scale not given: the % may be the effect or the level left. In short, it runs like this: (§1)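 SN3 epimastigotes (starting at 5 × 10⁵ cells/mL) were incubated with compound for 96 h at 28 °C, alongside drug-free control cultures. Cells were pelleted at 400 g for 10 min. Excreted end products in the supernatant were identified and quantified by ¹H NMR against a DSS reference signal, and compared with the controls.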

For series [10], the system named is Trypanosoma cruzi. Nature of the series: Inhibition of PFK in Trypanosoma cruzi IRHOD/CO/2008/SN3 epimastigotes assessed as change in pyruvate excretion at IC25 after 96 hrs by 1H NMR analysis relative to control. Also noted: scale not given: the % may be the effect or the level left. Summed up:
as §1

Series [11] relates to Trypanosoma cruzi. Nature of the series: Inhibition of PFK in Trypanosoma cruzi IRHOD/CO/2008/SN3 epimastigotes assessed as change in acetate excretion at IC25 after 96 hrs by 1H NMR analysis relative to control. Details: scale not given: the % may be the effect or the level left. Summed up:
as §1

The subject of series [12] is Trypanosoma cruzi. The experiment in a line: Inhibition of PFK in Trypanosoma cruzi IRHOD/CO/2008/SN3 epimastigotes assessed as change in L-alanine excretion at IC25 after 96 hrs by 1H NMR analysis relative to control. Details: scale not given: the % may be the effect or the level left. In short, it runs like this:
as §1

In series [13] the test system is Trypanosoma cruzi. The experiment in a line: Inhibition of PFK in Trypanosoma cruzi IRHOD/CO/2008/SN3 epimastigotes assessed as change in D-lactate excretion at IC25 after 96 hrs by 1H NMR analysis relative to control. Also noted: scale not given: the % may be the effect or the level left. In short, it runs like this:
as §1

For `CC(C)(C)c1ccc(S(=O)(=O)n2cnc3ccccc32)cc1`, the figures for the IC50 in series [1] and in series [2] were 3 µM and 68.5 µM, respectively. Also, the selectivity ratio in [3] was 22.5. In series [4], the “Ratio IC50” value was 3 - 5. This compound displayed a negative logarithm of the IC50 (pIC50) in series [5] of 3.48.
On to `Cc1cc(NS(=O)(=O)c2ccc(NC(=O)Cc3ccc(C)c(F)c3)cc2)no1`, for which the negative-log IC50 (pIC50) in series [5] and in series [6] was 3.81 each time.
In the case of `Cc1cc(NS(=O)(=O)c2ccc(NC(=O)Cc3ccc(Cl)c(F)c3)cc2)no1`, the negative-log IC50 (pIC50) in [5] and in series [6] was 2.81 throughout.
In the case of `O=C(Cc1ccc(F)c(Cl)c1)Nc1ccc(S(=O)(=O)Nc2nccs2)cc1`, the pIC50 in [5] and in [6] was 2.07 throughout.
As for `Cc1cc(NS(=O)(=O)c2ccc(NC(=O)Cc3ccc(F)c(Cl)c3)cc2)no1`, the pIC50 in series [5] and in series [6] was 2.66 in each case.
`Cc1cc(NS(=O)(=O)c2ccc(C(=O)NCc3ccc(Cl)c(Cl)c3)cc2)no1`: the negative-log IC50 (pIC50) in [5] and in [6] was 3.51 each time.
`COc1ccc(CC(=O)Nc2ccc(S(=O)(=O)Nc3cc(C)on3)cc2)cc1C`: the pIC50 in [5] and in series [6] was 4.31 in each case.
Turning to `O=C(Cc1ccc(Cl)c(Cl)c1)Nc1ccc(S(=O)(=O)Nc2cc[nH]n2)cc1`, the pIC50 in series [5] and in [6] was 2.86 throughout.
Turning to `Cc1cc(NS(=O)(=O)c2ccc(NC(=O)Cc3ccc(Cl)cc3Cl)cc2)no1`, the negative-log IC50 (pIC50) in series [5] and in [6] was 4.21 throughout.
In the case of `O=C(Cc1ccc(F)c(Cl)c1)Nc1ccc(S(=O)(=O)Nc2nncs2)cc1`, the pIC50 in series [5] and in [6] was 2.23 each time.
On to `Cc1cc(NS(=O)(=O)c2ccc(NCCc3ccc(Cl)c(Cl)c3)cc2)no1`, for which the negative-log IC50 (pIC50) in [5] and in [6] was 4.21 throughout.
As to `CC(=O)c1ccc(S(=O)(=O)n2cnc3ccccc32)cc1`, the IC50 in [1] is 26.8 µM; in series [2], 656 µM. The selectivity ratio in [3] came to 24.5. The compound further showed a pIC50 in series [5] of 4.43.
In the case of `Cc1cc(NS(=O)(=O)c2ccc(NC(=O)Cc3ccccc3)cc2)no1`, the negative logarithm of the IC50 (pIC50) in series [5] and in series [6] was 4.31 throughout.
Consider `O=C(Cc1ccc(Cl)c(Cl)c1)Nc1ccc(S(=O)(=O)Nc2ccon2)cc1`, for which the negative-log IC50 (pIC50) in series [5] and in series [6] was 2.11 each time.
As for `Cc1cc(NS(=O)(=O)c2ccc(N(C)C(=O)Cc3ccc(Cl)c(Cl)c3)cc2)no1`, the pIC50 in series [5] stood at 3.16; in series [6], 3.06.
Turning to `Cc1cc(NS(=O)(=O)c2ccc(NC(=O)Cc3ccc(Cl)c(Cl)c3)cc2)no1`, the negative logarithm of the IC50 (pIC50) in series [5] and in series [6] was 2.36 each time.
Consider `Cc1cc(NS(=O)(=O)c2ccc(NC(=O)Cc3ccc(C)c(C)c3)cc2)no1`, for which the pIC50 in series [5] and in series [6] was 3.81 throughout.
`Cc1cc(N(C)S(=O)(=O)c2ccc(NC(=O)Cc3ccc(Cl)c(Cl)c3)cc2)no1`: the pIC50 in [5] and in [6] was 3.41 throughout.
Turning to `Cc1cc(NS(=O)(=O)c2ccc(NC(=O)Cc3ccc(Cl)cc3)cc2)no1`, the negative-log IC50 (pIC50) in series [5] was found to be 3.21; in series [6], 3.11.
On to `O=S(=O)(c1cccc(C(F)(F)F)c1)n1cnc2ccccc21`, for which the IC50 is 13.9 µM in series [1] and 59.8 µM in [2]. Besides, the selectivity ratio in series [3] came out at 4.3. The negative-log IC50 (pIC50) in series [5] was determined as 4.14.
Taken in the same sequence, the figures for `Cc1ccc(S(=O)(=O)n2cnc3ccccc32)cc1` were 23.8 µM, 108 µM, 4.5 and 4.38.
With `O=C(Cc1ccc(Cl)c(Cl)c1)Nc1ccc(S(=O)(=O)Nc2cccc(O)c2)cc1`, the negative-log IC50 (pIC50) was 3.26 in series [5] and 3.16 in series [6].
For the compound `Cc1cc(NS(=O)(=O)C2CCN(C(=O)Cc3ccc(Cl)c(Cl)c3)CC2)no1`, the pIC50 in [5] and in series [6] was 4.16 throughout.
As for `O=[N+]([O-])c1ccccc1S(=O)(=O)n1cnc2ccccc21`, the values for the IC50 in [1] and in series [2] were 5.5 µM and 120 µM, respectively. Further, in [3], the selectivity ratio is 22. Besides, the “Ratio IC50” value in series [4] is 3 - 5. Besides, the pIC50 in series [5] was determined as 3.74.
Regarding `Cc1cc(NS(=O)(=O)c2ccc(NC(=O)Cc3ccc4ccccc4c3)cc2)no1`, the pIC50 in [5] was determined as 3.31; in series [6], 3.26.
Take `O=S(=O)(c1ccc(C(F)(F)F)cc1)n1cnc2ccccc21`: the results for the IC50 in series [1], in series [7] and in series [2] were 6.2 µM, 24 µM and 460 µM, respectively. Also, the selectivity ratio was found to be 74.8 in series [3] and 19.2 in series [8]. The Activity was -7.22% in series [9]; 10.6% in [10]; 11.8% in [11]; 9.92% in series [12]; 25.8% in series [13]. In series [5], this compound registered a pIC50 of 3.79.
For `Cc1cc(NS(=O)(=O)c2ccc(NC(=O)Cc3ccc(Cl)c(C(F)(F)F)c3)cc2)no1`, the negative-log IC50 (pIC50) in series [5] worked out at 2.96; in [6], 2.86.
`O=S(=O)(c1ccccc1)n1cnc2ccccc21`: the IC50 in series [1] came to 9 µM; in [7], 37.3 µM; in series [2], 1770 µM. Also, the selectivity ratio in [3] was found to be 196; in series [8], 47.3. The Activity in [9] was -16%; in [10], -13.4%; in series [11], 3.31%; in series [12], -3.24%; in series [13], 16.4%. In series [5], this compound yielded a negative-log IC50 (pIC50) of 3.95.
On to `Cc1cc(NS(=O)(=O)c2ccc(NC(=O)C(C)(C)c3ccc(Cl)c(Cl)c3)cc2)no1`, for which the negative logarithm of the IC50 (pIC50) in [5] and in [6] was 4.56 in each case.
Take `O=C(Cc1ccc(Cl)c(Cl)c1)Nc1ccc(S(=O)(=O)Nc2nncs2)cc1`: the pIC50 in series [5] and in [6] was 1.72 in each case.
Consider `O=[N+]([O-])c1ccc(S(=O)(=O)n2cnc3ccccc32)cc1`, for which the half-maximal inhibitory concentration (IC50) in series [1] was determined as 2.6 µM; in series [2], 347 µM. In series [3], the selectivity ratio was 135. The “Ratio IC50” value in series [4] is 3 - 5. Also, the pIC50 in series [5] is given as 3.41.
Turning to `Cc1cc(NS(=O)(=O)c2ccc(NC(=O)Cc3ccc(Cl)c(Cl)c3)cc2)n(C)n1`, the results for the negative-log IC50 (pIC50) in series [5] and in series [6] were 3.06 and 2.96, respectively.
Taken in the same sequence, the figures for `O=C(Cc1ccc(Cl)c(Cl)c1)Nc1ccc(S(=O)(=O)Nc2ccccc2)cc1` were 4.21 and 4.21.
Taken in the same sequence, the figures for `Cc1cc(NS(=O)(=O)Cc2ccc(NC(=O)Cc3ccc(Cl)c(Cl)c3)cc2)no1` were 3.66 and 3.66.
On to `O=S(=O)(c1ccc(Br)cc1)n1cnc2ccccc21`, for which the 50% inhibitory concentration (IC50) in [1] was 23.5 µM; in [7], 35.7 µM; in series [2], 1190 µM. Further, the selectivity ratio in [3] is 50.5; in series [8] it was 33.3. Also, the pIC50 in series [5] stood at 4.37.
Turning to `O=S(=O)(c1ccc(Cl)cc1)n1cnc2ccccc21`, the IC50 in series [1] is 16.8 µM; in series [2] it was 122 µM. In [3], the selectivity ratio is 7.3. Besides, the pIC50 in series [5] turned out to be 4.23.
For the compound `Cc1cc(NS(=O)(=O)c2ccc(NC(=O)CCc3ccc(Cl)c(Cl)c3)cc2)no1`, the pIC50 in [5] and in series [6] was 4.06 in each case.
As for `Cc1cc(NS(=O)(=O)c2ccc(NC(=O)Cc3cccc(Cl)c3)cc2)no1`, the negative logarithm of the IC50 (pIC50) in series [5] and in series [6] was 3.46 throughout.
For the compound `CN(C)c1cccc(NS(=O)(=O)c2ccc(NC(=O)Cc3ccc(Cl)c(Cl)c3)cc2)c1`, the negative-log IC50 (pIC50) in series [5] and in series [6] was 4.11 throughout.
With `Cc1cc(NS(=O)(=O)c2cccc(NC(=O)Cc3ccc(Cl)c(Cl)c3)c2)no1`, the pIC50 in [5] and in series [6] was 4.21 in each case.
On to `O=C(Cc1ccc(Cl)c(Cl)c1)Nc1ccc(S(=O)(=O)Nc2nccs2)cc1`, for which the negative-log IC50 (pIC50) in series [5] and in series [6] was 1.61 in each case.
With `Cc1cc(NS(=O)(=O)c2ccc(NC(=O)c3ccc(Cl)c(Cl)c3)cc2)no1`, the pIC50 in series [5] and in series [6] was 4.31 each time.
